The source of these data is article PMC4291291 (European journal of medicinal chemistry, 2014).

Series [1] deals with Staphylococcus aureus (TCH1516). Nature of the series: MIC against additional organisms. Format: cell-based.
In series [2] the test system is Streptococcus pyogenes (GAS 5448). Nature of the series: MIC against additional organisms. The class given is cell-based.
Series [3] concerns vancomycin resistant Enterococcus (VRE). Nature of the series: MIC against additional organisms. The class given is cell-based.
In series [4] the test system is HaCaT human keratinocytes. The series is described as follows: General cytotoxicity by lactate dehydrogenase. The class given is cell-based. The note with it: concentrations up to 1.6 mM, 24 h.
Another series relates to E. coli K12. The series is described as follows: MIC against additional organisms. Format: cell-based.
Series [5] deals with Streptococcus pneumoniae strain TIGR4. Nature of the series: Minimal inhibitory concentration. Format: cell-based.
The test system of series [6] is Streptococcus agalactiae (GBS COH1). The series is described as follows: MIC against additional organisms. Format: cell-based.
Series [7] can be described thus: Stability of prospective decomposition intermediates of 23 in PBS buffer. The class given is physicochemical.
Another series has as its system RAW murine macrophages. The series is described as follows: General cytotoxicity by lactate dehydrogenase. The class given is cell-based. The note with it: concentrations up to 1.6 mM, 24 h.
The subject of series [8] is bioactivity of mevalonate. The note with it: 200 μM concentration; cited from earlier work.
A short description of a further series: Stability in PBS buffer. The note with it: pH 7.4. The class given is physicochemical. A digest of the protocol:
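Test compound (10 mM acetonitrile stock, diluted 1:10) incubated in PBS pH 7.4 at 37 °C. Aliquots were taken at various times and injected directly onto HPLC with UV detection; run twice per compound. t1/2 = ln(2)/b, where b is the slope of ln(remaining parent fraction) versus time (one-phase decay).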

Series [9] in a line: Stability in human plasma at 37 °C. Format: in vitro ADME.
Series [10] in a line: Stability of ester promoiety in deuterated PBS buffer. The class given is physicochemical. The method, boiled down:
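Deuterated PBS pH 7.4 in D2O (NaCl 137 mM, KCl 2.7 mM, Na2HPO4 10.1 mM, KH2PO4 1.8 mM). Test compound (1.0 mg, 4 μmol) dissolved in 800 μL of this buffer in an NMR tube and held at 37 °C. 1H NMR taken at 30 min, 1 h, 4 h, 24 h and 48 h. Decomposition judged from the integration ratio of impurity to parent signals.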

Series [11] is described as follows: Enantiomeric ratio during incubation with human plasma. The class given is in vitro ADME. As to conditions: Chiral Cel OD-H. A digest of the protocol:
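Test compound (100 mM acetonitrile stock) added to human plasma, which was diluted with distilled water and pre-warmed 5 min, then incubated at 37 °C. At t1/4 and t1/2, portions were quenched with acetonitrile and run on HPLC with a Chiral Cel OD-H column; LC/MS also used. Ratio taken from each enantiomer's peak integration.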

The next series relates to human MK. The note with it: at concentrations that effectively inhibit the S. pneumoniae system; cited from earlier work.
Where [12] appears, read: Streptococcus pneumoniae, TIGR4, 24 h.
The mark [13] stands for this setting: t1/2 (min) of carbonate analogues in human plasma, footnote a: hydrolysis occurred only at carbonate promoieties.
The mark [14] stands for this setting: t1/2 (min) of benzyl amide and ester analogues in human plasma, footnote a: hydrolysis occurred only at the acetyl promoiety.

Converted amounts (≈) assume the structure as drawn. Where only a bound is given, the exact number is not on record here.

Usually MIC stands for the lowest concentration that inhibits growth of the organism. As a reminder, the half-life is how long it takes for the measured level to halve. The low end stands for fast loss, the high end for slow loss.

Turning to `O=C1CC(O)(C(F)(F)F)CCO1` (stereo not shown) [compound 26, 4-Hydroxy-4-(trifluoromethyl)tetrahydro-2H-pyran-2-one], the MIC in series [1] (Staphylococcus aureus) is more than 1600 µM; in [2] (Streptococcus pyogenes), 200 µM (≈ 36.8 µg/mL); in series [3] (Enterococcus, VRE) it was more than 1600 µM; against E. coli K12 (Escherichia coli, K12) it was more than 1600 µM; in series [5] (Streptococcus pneumoniae, TIGR4), 800 µM (≈ 147 µg/mL); in [5] (setting [12]), 800 µM (≈ 147 µg/mL). The compound further showed an MIC in [6] (Streptococcus agalactiae) of 800 µM (≈ 147 µg/mL). Moreover, the “general cytotoxicity (LDH release vs media alone)” value (in series [4]; in the series with RAW murine macrophages) was “No evidence of general cytotoxicity” each time. The compound also gave a half-life in series [7] of approximately 1 min.

Turning to 6-fluoromevalonate, in [8], the “block of the related bioactivity of mevalonate” value was “completely blocks”.

Turning to `O=C(CC1(C(F)(F)F)CCOC(=O)O1)OCc1ccc(F)cc1` (stereo not shown) [25a, 4-Fluorobenzyl 2-(2-oxo-4-(trifluoromethyl)-1,3-dioxan-4-yl)acetate], the MIC was more than 1600 µM in [1] (Staphylococcus aureus); more than 1600 µM in series [2] (Streptococcus pyogenes); more than 1600 µM in [3] (Enterococcus, VRE); more than 1600 µM in the series with E. coli K12 (Escherichia coli, K12); 1600 µM (≈ 538 µg/mL) in series [5] (setting [12]); more than 1600 µM in series [6] (Streptococcus agalactiae). Besides, the “general cytotoxicity (LDH release vs media alone)” value (in series [4]; with RAW murine macrophages) was “No evidence of general cytotoxicity” in each case. The “antibacterial activity against S. pneumoniae (in words)” value (“antibacterial activity” below) in series [5] (S. pneumoniae, THB medium) is on record as “marginally active”. The half-life in the series “Stability in PBS buffer” was 6 h.

Take `O=C(CC1(CF)CCOC(=O)O1)OCc1ccccc1` (stereo not shown) [compound 16, Benzyl 2-(4-(fluoromethyl)-2-oxo-1,3-dioxan-4-yl)acetate]: the “antibacterial activity” value in series [5] (S. pneumoniae, THB medium) is “generally inactive”. For the same compound, in [5] (setting [12]), the MIC is more than 1600 µM. Besides, the half-life in the series “Stability in PBS buffer” was 25 h.

`O=C(CC1(CF)CCOC(=O)O1)OCc1ccc(F)cc1F` (stereo not shown) [18b, 2,4-Difluorobenzyl 2-(4-(fluoromethyl)-2-oxo-1,3-dioxan-4-yl)acetate] had a half-life in “Stability in PBS buffer” of 22 h.

Take `O=C(CC1(CF)CCOC(=O)O1)OCc1ccc(F)cc1` (stereo not shown) [18a, 4-Fluorobenzyl 2-(4-(fluoromethyl)-2-oxo-1,3-dioxan-4-yl)acetate]: the “antibacterial activity” value in series [5] (S. pneumoniae, THB medium) was “generally inactive”. In [5] (setting [12]), this compound gave an MIC of more than 1600 µM. The half-life in the series “Stability in PBS buffer” was 26 h.

In series [9] (setting [13]), `CC1(CC(=O)NCc2ccc(F)cc2)CCOC(=O)O1` (stereo not shown) [10c, N-(4-Fluorobenzyl)-2-(4-methyl-2-oxo-1,3-dioxan-4-yl)acetamide] displayed a half-life at 4 mM of 0.133 h.

As for `CC1(C)S[C@@H]2[C@H](NC(=O)Cc3ccccc3)C(=O)N2[C@H]1C(=O)O` [penicillin G, reference compound], the MIC is less than 12.5 µM in [1] (Staphylococcus aureus); less than 12.5 µM in series [2] (Streptococcus pyogenes); less than 12.5 µM in series [3] (Enterococcus, VRE); less than 12.5 µM against E. coli K12 (Escherichia coli, K12); less than 12.5 µM in series [6] (Streptococcus agalactiae).

On to `CN[C@H](CC(C)C)C(=O)N[C@H]1C(=O)N[C@@H](CC(N)=O)C(=O)N[C@H]2C(=O)N[C@H]3C(=O)N[C@H](C(=O)N[C@H](C(=O)O)c4cc(O)cc(O)c4-c4cc3ccc4O)[C@H](O)c3ccc(c(Cl)c3)Oc3cc2cc(c3O[C@@H]2O[C@H](CO)[C@@H](O)[C@H](O)[C@H]2O[C@H]2C[C@](C)(N)[C@H](O)[C@H](C)O2)Oc2ccc(cc2Cl)[C@H]1O` [vancomycin, reference compound], for which the minimum inhibitory concentration (MIC) in series [1] (Staphylococcus aureus) is less than 12.5 µM; in series [2] (Streptococcus pyogenes), less than 12.5 µM; in [3] (Enterococcus, VRE), less than 12.5 µM; against E. coli K12 (Escherichia coli, K12), less than 12.5 µM; in [6] (Streptococcus agalactiae) it was less than 12.5 µM.

On to `CC(=O)OCCC(O)(CF)CC(=O)NCc1ccccc1` (stereo not shown) [38a, 5-(Benzylamino)-3-(fluoromethyl)-3-hydroxy-5-oxopentyl acetate], for which the MIC in series [5] (setting [12]) is more than 1600 µM. This compound also came in with a half-life at 4 mM in series [9] (setting [14]) of 0.333 to 0.5 h.

For the compound `CCOC(=O)CC(O)(CF)CCOC(C)=O` (stereo not shown) [38c, Ethyl 5-acetoxy-3-(fluoromethyl)-3-hydroxypentanoate], the “decomposition after 48 h” value in series [10] (deuterated PBS buffer pH 7.4, 37 °C, 48 h, 1H NMR integration ratio) is given as “less than 5%”. Besides, in series [10] (deuterated PBS buffer, pH 7.4), the half-life was more than 48 h. The compound further registered an MIC in series [5] (setting [12]) of more than 1600 µM.

In turn, `CC(O)(CCO)CC(=O)NCc1c(F)c(F)c(F)c(F)c1F` (stereo not shown) [compound 34, 3,5-Dihydroxy-3-methyl-N-((perfluorophenyl)methyl)pentanamide] showed a half-life in series [9] (half-life in human plasma) of more than 2 h.

The compound `COC(=O)CC(O)(CF)CCOC(C)=O` (stereo not shown) [38b, Methyl 5-acetoxy-3-(fluoromethyl)-3-hydroxypentanoate] displayed an MIC in series [5] (setting [12]) of more than 1600 µM.

Turning to `CC1(CC(=O)Oc2ccc(F)cc2)CCOC(=O)O1` (stereo not shown) [9b, 4-Fluorophenyl 2-(4-methyl-2-oxo-1,3-dioxan-4-yl)acetate], the half-life at 4 mM in series [9] (setting [13]) was less than 0.05 h.

On to `CC1(CC(=O)Nc2ccccc2)CCOC(=O)O1` (stereo not shown) [10a, 2-(4-Methyl-2-oxo-1,3-dioxan-4-yl)-N-phenylacetamide], for which, in series [9] (setting [13]), the half-life at 4 mM was less than 0.05 h.

`CC1(CC(=O)OCc2ccccc2)CCOC(=O)O1` (stereo not shown) [compound 4, Benzyl 2-(4-methyl-2-oxo-1,3-dioxan-4-yl)acetate]: the “integration ratio of each enantiomer” value in series [11] (at 2 min) is on record as 35/65; in series [11] (at 4 min), 41/59. In “Stability in PBS buffer”, this compound yielded a half-life of more than 48 h. This compound gave a half-life at 4 mM in series [9] (setting [13]) of 0.0667 h.

In the series “Stability in PBS buffer”, `O=C(CC1(C(F)(F)F)CCOC(=O)O1)OCc1ccccc1` (stereo not shown) [compound 23, Benzyl 2-(2-oxo-4-(trifluoromethyl)-1,3-dioxan-4-yl)acetate] had a half-life of 5 h.

In the case of `CC1(CC(=O)NCc2ccccc2)CCOC(=O)O1` (stereo not shown) [10b, N-Benzyl-2-(4-methyl-2-oxo-1,3-dioxan-4-yl)acetamide], the “integration ratio of each enantiomer” value in [11] (at 4 min) is reported as 48/52; in series [11] (at 8 min), 46/54. Further, the half-life at 4 mM in series [9] (setting [13]) was 0.133 h.

`O=C1CC(O)(CF)CCO1` (stereo not shown) [compound 28, 6-fluoromevalolactone]: the MIC in [1] (Staphylococcus aureus (TCH1516)) is more than 1600 µM; in [2] (Streptococcus pyogenes (GAS 5448)), more than 1600 µM; in [3] (vancomycin resistant Enterococcus (VRE)) it was more than 1600 µM; in the series on E. coli K12 (E. coli K12) it was more than 1600 µM; in series [5] (S. pneumoniae, THB media) it was 200 µM (≈ 29.6 µg/mL); in series [5] (S. pneumoniae, THB medium, 24 h, 37 °C, lowest drug concentration that reduced growth by 80% or more) it was 200 µM (≈ 29.6 µg/mL). This compound displayed a minimum inhibitory concentration (MIC) in series [6] (Streptococcus agalactiae (GBS COH1)) of more than 1600 µM. Also, in series [5] (S. pneumoniae MIC ratio), the “potency relative to 6,6,6-trifluoromevalolactone (26)” value amounted to 4 fold.

In “Stability in PBS buffer”, `O=C(CC1(C(F)(F)F)CCOC(=O)O1)OCc1ccc(F)cc1F` (stereo not shown) [25b, 2,4-Difluorobenzyl 2-(2-oxo-4-(trifluoromethyl)-1,3-dioxan-4-yl)acetate] had a half-life of 5 h.

The compound `CC1(CC(=O)Oc2ccccc2)CCOC(=O)O1` (stereo not shown) [9a, Phenyl 2-(4-methyl-2-oxo-1,3-dioxan-4-yl)acetate] came in with a half-life at 4 mM in series [9] (setting [13]) of less than 0.05 h.

As to `CC(=O)OCCC(C)(O)CC(=O)NCc1c(F)c(F)c(F)c(F)c1F` (stereo not shown) [compound 35, 3-Hydroxy-3-methyl-5-oxo-5-(((perfluorophenyl)methyl)amino)pentyl acetate], the half-life at 4 mM in series [9] (setting [14]) lay within 0.333 to 0.5 h.

Turning to `C[C@@](O)(CCOP(=O)(O)OP(=O)(O)O)CC(=O)O` [DPM, 5-diphosphomevalonate], in the series on human MK, the “inhibition of human MK” value is given as “not inhibited”.

For `O=C(CC1(C(F)(F)F)CCOC(c2ccccc2)O1)NCc1ccccc1` (stereo not shown) [32b, N-Benzyl-2-(2-phenyl-4-(trifluoromethyl)-1,3-dioxan-4-yl)acetamide], in [5] (S. pneumoniae, THB medium), the “antibacterial activity” value is on record as “lack activity”. Also, in series [5] (setting [12]), the MIC was more than 1600 µM.
